bCat nuc transl – alters nuclear translocation of beta-catenin in HeLa cells; immunofluorescence imaging; 190,000 compounds, 0.3% hits; AID 1665; nuclear translocation activity, % at 5 µM;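 active = nuclear translocation activity above 50% at 5 µM, with a well cell count of 50 or more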;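 note: per-cell ratio of nuclear to cytoplasmic median beta-catenin stain intensity; plate controls were DMSO negative control for no effect and GSK-3 inhibitor IX positive control for full effect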
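Signal – beta-catenin immunofluorescence imaging with DAPI · Test system – human HeLa cell line · Dosing – 5 µM primary single dose, 0.1% DMSO, 0.02–20 µM confirmation series · Measure – % activation, nuclear-to-cytoplasmic median beta-catenin signal ratio per cell · Incubation – 24 h compound exposure at 37°C, 5% CO2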
MT stabilize HCS – microtubule stabilizers in HeLa cells | HeLa tubulin immunostaining HCS, 24 h; share of cells brighter than vehicle mean+2SD | % tubulin-high responders, % at 10 µM | 200,000 compounds, 0.83% hits | AID 2205;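 active = plate Z-score above 3 for both tubulin-high and condensed-nucleus cell shares, with cell loss under 80%, at 10 µM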;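 note: anti alpha tubulin signal scored within the nucleus-defined area of each cell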
TLR4 MyD88 comp – blocks binding of human TLR4 to MyD88; O00206+Q99836; HeLa CL3-4 TLR4/MyD88 BLA complementation, FRET ratio; inhibition, % at 8.4 µM; 200,000 compounds, 0.18% hits; in the data active = inhibition above about 25%;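 note: 0% = vehicle and 100% = reference inhibitor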
TLR9-MyD88 block – blocks human TLR9 binding to MyD88; CHO BLA complementation TLR9-MyD88, CCF4 FRET ratio; 340,000 compounds, 0.21% hits; inhibition, % at 4.98 µM;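 active = inhibition above the mean over all tested compounds plus 3 SD, cut at about 21% in these data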;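 note: 0% = DMSO only wells and 100% = clavulanate BLA inhibitor control wells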
Hsp70 act – transcriptional activators of Hsp70; HeLa Hsp70 promoter luciferase reporter, luminescence; scaled: vehicle 0, proteasome-inhibitor control 100%; activation, % at 10 µM; 200,000 compounds, 0.04% hits;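 active = activation above the mean across all tested compounds plus 3 SD, cutoff set per campaign, cut at about 5.5% in these data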;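 note: 100% = MG132 at 30 µM as the positive control and 0% = DMSO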
NOD2 RIPK2 PPI – inhibitors of human NOD2-RIPK2 interaction; 360,000 compounds, 0.38% hits; inhibition, % at 4.98 µM; CHO BLA complementation NOD2-RIPK2, CCF4 ratio; O43353; in the data active = inhibition above about 21%;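 note: 0% = vehicle only and 100% = reference blocker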
NOD2-RIPK2 conf – confirmation of human NOD2-RIPK2 interaction inhibitors. shares compounds with NOD2 RIPK2 PPI. CHO cells, NOD2-RIPK2 BLA complementation, CCF4 FRET. inhibition, % at 4.98 µM. 1,200 compounds, 70% hits. AID 624370;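 active = mean inhibition across replicates above a set limit taken from the earlier primary screen, cut at about 21% in these data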;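 note: 0% = DMSO-only wells and the high end = clavulanate BLA-blocked wells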
NOD2 BLA counter – hits BLA reporter in NOD2-RIPK2 inhibitor counterscreen; shares compounds with NOD2 RIPK2 PPI; CHO BLA reporter, CCF4 FRET ratio; inhibition, % at 4.98 µM; 1,200 compounds, 57% hits;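 active = mean inhibition above the low-control mean inhibition plus three low-control SD, cut at about 11% in these data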;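 note: 0% = DMSO only wells and 100% = clavulanate high control wells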
Active calls of the source: *; . = no result given. Most compounds without a hit are left out; they make up all but 1% or so of the library.

SMILES	bCat nuc transl	MT stabilize HCS	TLR4 MyD88 comp	TLR9-MyD88 block	Hsp70 act	NOD2 RIPK2 PPI	NOD2-RIPK2 conf	NOD2 BLA counter
CCOC(=O)[C@]12Cc3cc(OC)ccc3[C@H]1N(C)C(=O)c1cc(OC)ccc12	.	.	.	.	.	-1	.	.
CCOC(=O)[C@]12Cc3ccc(C)cc3[C@H]1N(C1CCCCC1)C(=O)c1cc(OC)ccc12	.	.	.	.	.	58*	63*	1
CCOC(=O)c1ccccc1N	.	.	.	3	.	-5	.	.
Cc1ccc(C(O)(C(=O)OC(C)C)C(O)c2ccc(F)cc2)cc1 (stereo unspecified)	.	.	.	.	.	0	.	.
CCOC(=O)[C@]12Cc3cc(Cl)ccc3[C@H]1N(C1CCCCC1)C(=O)c1cc(OC)ccc12	.	.	.	.	.	70*	66*	7
CCOC(=O)[C@]12Cc3cc(Cl)ccc3[C@H]1N(Cc1ccccc1)C(=O)c1ccccc12	.	.	.	-3	.	-7	.	.
C[C@@H]([C@@H](O)c1ccccc1)N(C)C(=O)Cc1ccccc1	.	.	.	0	.	-4	.	.
CC1=CC(=O)OC2CC3OC4C[C@@H](C)C5OC6CC7O[C@]8(C)C/C=C\C9OC%10CC%11OC(CC(C)C%12OCCO%12)CC(O)[C@]%11(C)OC%10CC9OC8C[C@]7(C)O[C@]6(C)CCC5OC4C[C@]3(C)OC12 (stereo partly specified)	.	.	.	-13	.	6	.	.
CCCCc1nc2ccccc2c(=O)n1-c1ccc(Cl)cc1[N+](=O)[O-]	-2	1	5	5	0	2	.	.
CC1=CC2OC3CC4OC(=O)C=CC=CC(=O)OCCC(C)C(O)C(=O)OCC2(CC1)C4(C)C31CO1 (stereo unspecified)	.	.	.	5	.	23*	17	-4
CCOC(=O)[C@]12Cc3ccccc3[C@H]1N(C(C)C)C(=O)c1ccccc12	.	.	.	.	.	-6	.	.
COC(=O)C1=C(C(=O)OC)SC2(S1)C(C(=O)OC)=C(C(=O)OC)Sc1c2ssc1=O	.	.	.	2	.	75*	76*	4
COc1cc(/C=C/[N+](=O)[O-])ccc1OC(=O)c1cccnc1	.	.	.	-1	.	22*	86*	6
Cn1c(=O)n(C)c2cc([N+](=O)[O-])c(N3CCNCC3)cc21	1	2	-11	-8	0	0	.	.
CN(C)CC(C(=O)Cc1ccccc1)c1ccccc1 (stereo unspecified)	.	.	.	-19	.	57*	11	-6
CCOC(=O)[C@]12Cc3ccc(C)cc3[C@H]1N(C1CCCCC1)C(=O)c1ccccc12	.	.	.	.	.	52*	54*	1
CC1CC(C)(O)CC(C(O)CC2CC(=O)NC(=O)C2)C1=O (stereo unspecified)	.	.	.	-9	.	21*	25*	-4
CCC1CN2CCc3cc(OC)c(OC)cc3C2CC1CC1NCCc2c1[nH]c1ccc(O)cc21 (stereo unspecified)	.	.	.	-6	.	29*	27*	0
COc1ccc2c(c1OC)CN1CCc3cc4c(cc3[C@H]1C2)OCO4	.	.	.	4	.	4	.	.
COc1cc2c(cc1/C=C/[N+](=O)[O-])OCO2	-3	4	13	-5	3	40*	65*	-5
CC1CCN(C(CC(=O)c2ccccc2)C(=O)c2ccccc2)CC1 (stereo unspecified)	.	.	.	0	.	28*	12	-3
CC(=O)N1CN2CN(C1)CN(C(C)=O)C2	-1	4	2	5	0	0	.	.
COC(=O)c1c(C)[nH]c(C(=O)C(C)[N+]23CCN(CC2)CC3)c1C (stereo unspecified)	0	4	6	7	0	-1	.	.

Source: PubChem (several laboratories)
